pIC50: −log10 of the molar value.
Assays:
[1] = Antioxidant activity assessed as trolox equivalents of cupric reducing antioxidant capacity after 30 mins; format: functional
In short: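 Mix of 1 ml CuCl2 (10 mM), 1 ml ethanolic neocuproine (7.5 mM), 1 ml ammonium acetate buffer (pH 7.0, 1 M), 1 ml compound or standard solution and 0.1 ml water, total 4.1 ml. A450 read after 30 min against reagent blank. TEAC = ε test/ε Trolox.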

[2] = Antioxidant activity assessed as hydroxyl radical scavenging activity after 15 mins; format: functional
In short: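 Deoxyribose degradation mix: 2-deoxy-2-ribose 2.8 mM, KH2PO4–KOH 20 mM pH 7.4, FeCl3, EDTA, H2O2 1.0 mM, ascorbic acid, plus compound in methanol. Incubated 1 h at 37 °C. A 0.5 ml aliquot taken with 1 ml 2.8% TCA and 1 ml 1% TBA, heated 90 °C for 15 min, cooled, A532 read. % inhibition against blank.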

[3] = tested on: Mus musculus; test: Analgesic activity in Swiss albino mouse assessed as inhibition of acetic acid-induced writhing response at 100 mg/kg, po administered 1 hr before acetic acid challenge after 5 mins; format: functional
[4] = tested on: Aspergillus niger; test: Antimicrobial activity against Aspergillus niger MTCC 292 at 0.02 ml of 1 mg/ml after 24 hrs by cup plate method; format: functional; settings: MTCC 292, 24 h, read-out: DIZ
In short: (§1)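 Cup-plate diffusion on Mueller-Hinton/nutrient agar swab-streaked with suspension, 6 mm cups bored. Each compound at 1 mg/ml in DMSO, 0.02 ml per cup; DMSO as solvent control. Amoxicillin for bacteria and fluconazole for fungi at 200 and 500 respectively as references. Incubation 37 °C for 24 h. Inhibition zone diameter in mm, triplicate, mean ± SD.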

[5] = tested on: Candida albicans; test: Antimicrobial activity against Candida albicans MTCC 227 at 0.02 ml of 1 mg/ml after 24 hrs by cup plate method; format: functional; settings: MTCC 227, 24 h, read-out: DIZ; in short: as §1
[6] = tested on: Rattus norvegicus; test: Antiinflammatory activity in Wister rat assessed as inhibition of carrageenan-induced paw edema at 100 mg/kg, po administered 1 hr before carrageenan challenge measured after 3 hrs by plethysmograph analysis; format: functional
In short: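 Rats of either sex, 150–220 g, food withheld 4 h. Compound or diclofenac sodium 100 mg/kg p.o., or 0.5% sodium CMC at 10 ml/kg as vehicle control, given 1 h before 0.05 ml of 1% carrageenan subplantar into the right hind paw. Paw volume read by water-displacement plethysmograph at 0, 30, 60, 120 and 180 min. % edema inhibition = 100(1−Vt/Vc); n=5, control n=6; ANOVA/Dunnett.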

[7] = tested on: Mus musculus; test: Acute toxicity in Swiss albino mouse assessed as mortality up to 1500 mg/kg, po; format: organism-based; design: dose 1500 mg/kg, route oral; settings: in vivo
In short: (§2)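 Swiss albino mice (6–8 weeks, 25–30 g) were dosed orally at 500, 1000 or 1500 mg/kg, following OECD guidelines. Body weight, food and water intake, behavioural patterns and mortality were recorded and compared with a control group.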

[8] = tested on: Brain; test: Antioxidant activity against lipid peroxidation in Wister rat brain homogenates assessed as thiobarbituric acid reactive substance formation after 30 mins by spectrophotometer analysis; format: functional, tissue-based; settings: 0.5 h
In short: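 Whole brain minus cerebellum from overnight-fasted rats of either sex, 200–220 g. Homogenized 10% w/v in 0.15 M KCl and spun at 800 rpm for 10 min. Reaction incubated 37 °C for 30 min, then TBA:TCA (1:1) and BHT added, heated 80 °C for 20 min, cooled, centrifuged, A532 read.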

[9] = tested on: Bacillus subtilis; test: Antimicrobial activity against Bacillus subtilis MTCC 441 at 0.02 ml of 1 mg/ml after 24 hrs by cup plate method; format: functional; settings: MTCC 441, 24 h, read-out: DIZ; in short: as §1
[10] = tested on: Escherichia coli; test: Antimicrobial activity against Escherichia coli ESS 2231 at 0.02 ml of 1 mg/ml after 24 hrs by cup plate method; format: functional; settings: ESS 2231, 24 h, read-out: DIZ; in short: as §1
[11] = tested on: Mus musculus; test: Acute toxicity in Swiss albino mouse assessed as gross behavioral changes up to 1500 mg/kg, po; format: organism-based; design: dose 1500 mg/kg, route oral; settings: in vivo; in short: as §2
[12] = tested on: Staphylococcus aureus; test: Antimicrobial activity against Staphylococcus aureus MTCC 96 at 0.02 ml of 1 mg/ml after 24 hrs by cup plate method; format: functional; settings: MTCC 96, 24 h, read-out: DIZ; in short: as §1
[13] = tested on: Radical scavenging activity; test: Antioxidant activity assessed as DPPH radical scavenging activity after 20 to 30 mins; format: functional
In short: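 Test solution (2 ml at 25, 50, 75, 100, 125) mixed with 2 ml ethanolic DPPH, held in the dark at ambient temperature 20–30 min, then A517 read against an ethanol blank. Tocopherol used as standard. % scavenging = (Acontrol−Atest)/Acontrol×100, run in triplicate. IC50 read graphically from the % scavenging versus concentration plot.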

[14] = tested on: Pseudomonas aeruginosa; test: Antimicrobial activity against Pseudomonas aeruginosa MTCC 1688 at 0.02 ml of 1 mg/ml after 24 hrs by cup plate method; format: functional; settings: MTCC 1688, 24 h, read-out: DIZ; in short: as §1

Row | SMILES | TEAC (Trolox equivalents) [1] | pIC50 [2] | inhibition in vivo at 100 mg/kg [3] [%] | zone of inhibition at 1000 µg/mL [4] [mm] | zone of inhibition at 1000 µg/mL [5] [mm] | inhibition in vivo at 100 mg/kg [6] [%] | Activity [7] | pIC50 [8] | zone of inhibition at 1000 µg/mL [9] [mm] | zone of inhibition at 1000 µg/mL [10] [mm] | Activity [11] | zone of inhibition at 1000 µg/mL [12] [mm] | pIC50 [13] | zone of inhibition at 1000 µg/mL [14] [mm]
1 | O=C1O[C@H]([C@@H](O)CO)C(O)=C1O [ASCORBIC ACID] | 2.63 | 4.30 | – | – | – | – | – | – | – | – | – | – | – | –
2 | Cc1ccc(/C=C(/NC(=O)c2ccccc2)C(=O)NC(CS)C(=O)N(C(=O)NC2CCCCC2)C2CCCCC2)cc1 (centres undefined) | 2.36 | 4.18 | 41.2 | 15.4 | 14.2 | 35.5 | Non-toxic | 3.95 | 15.8 | 22.7 | Non-toxic | 16.8 | 4.08 | 18.4
3 | O=C(NC(CS)C(=O)N(C(=O)NC1CCCCC1)C1CCCCC1)/C(=C\c1ccc(F)cc1)NC(=O)c1ccccc1 (centres undefined) | 3.6 | 4.29 | 42 | 18.2 | 17.1 | 25 | Non-toxic | 4.13 | 14.5 | 14.3 | Non-toxic | 11.4 | 4.23 | 16.6
4 | O=C(NCC(=O)N(C(=O)NC1CCCCC1)C1CCCCC1)/C(=C\c1ccc(F)cc1)NC(=O)c1ccccc1 | 1.22 | 4.05 | 22 | 20.8 | 19.2 | 20.6 | Non-toxic | 4.01 | 20.1 | 16.5 | Non-toxic | 19.3 | 4.05 | 17.6
5 | O=C(O)Cc1ccccc1Nc1c(Cl)cccc1Cl [DICLOFENAC SODIUM] | – | – | – | – | – | 66.8 | – | – | – | – | – | – | – | –
6 | Cc1ccc(/C=C(/NC(=O)c2ccccc2)C(=O)NCC(=O)N(C(=O)NC2CCCCC2)C2CCCCC2)cc1 | 1.24 | 4.00 | 48.8 | 14.5 | 13.4 | 23.9 | Non-toxic | 3.89 | 13.2 | 13.3 | Non-toxic | 15.5 | 4.14 | 17.6
7 | COc1ccc(/C=C(/NC(=O)c2ccccc2)C(=O)NC(CS)C(=O)N(C(=O)NC2CCCCC2)C2CCCCC2)cc1 (centres undefined) | 2.91 | 4.01 | 36 | 20.3 | 19.8 | 31.5 | Non-toxic | 3.90 | 20.1 | 16.4 | Non-toxic | 19.2 | 4.05 | 17.7
8 | Cc1cc(C(C)(C)C)c(O)c(C(C)(C)C)c1 [BUTYLATED HYDROXYTOLUENE] | – | – | – | – | – | – | – | 4.24 | – | – | – | – | – | –
